Test results from ChEMBL document CHEMBL1155568, “Biological characterization of fusapyrone and deoxyfusapyrone, two bioactive secondary metabolites of Fusarium semitectum” (J Nat Prod, 2000).
The source made the active and inactive calls. The rule behind the calls is not given here.

Legend:
Cryptococcus neoformans [1] = test: Antifungal activity against Cryptococcus neoformans at 50 ug/disk paper disk method; assay type: functional, organism-based
Aspergillus flavus [2] = test: Antifungal activity against Aspergillus flavus 3 after 72 hrs by broth micromethod assay; assay type: functional
In short: (§1)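 Broth microdilution in YNB with 0.5% glucose, phosphate buffer pH 7, using ten 2-fold dilutions (50-0.097 µg/mL). Inoculum from 24-48 h Sabouraud agar cultures, final 5 × 10^2 cells for C. albicans and C. kefyr, 5 × 10^3 cells/conidia for C. glabrata, Cryptococcus neoformans and Aspergillus. Incubated at 35 °C up to 72 h, read every 24 h. MIC is the complete absence of growth versus medium controls.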

Aspergillus niger [3] = test: Antifungal activity against Aspergillus niger 2 after 24 hrs by broth micromethod assay; assay type: functional; in short: as §1
[4] = tested on: Colletotrichum gloeosporioides; test: Antifungal activity against Colletotrichum gloeosporioides ITEM 1729 at 15 ug/disk by paper disk method; assay type: functional; details: read-out: IZ
In short: (§2)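 Agar diffusion: a 0.7% water-agar overlay carrying 10^4 conidia/mL (or yeast cells) is poured on PDA. 6-mm cellulose disks loaded with methanolic compound at 5 or 15 µg/disk are air-dried and applied, with nystatin as comparator. Plates incubated 24-72 h at 25 °C; inhibition halo diameter read from three disks. Agar under each disk is subcultured on PDA to score fungicidal/fungistatic effect. Experiment run twice and averaged.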

Candida albicans = test: Antifungal activity against Candida albicans 2 after 24 hrs by broth micromethod assay; assay type: functional; in short: as §1
Fusarium graminearum = test: Antifungal activity against Fusarium graminearum ITEM 2 at 15 ug/disk by paper disk method; assay type: functional; details: read-out: IZ
In short: (§3)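 Agar overlay diffusion: 0.7% water-agar with 10^4 conidia/mL of test fungus poured over PDA; 6-mm cellulose disks impregnated with methanolic compound solution, air-dried. Incubated 25 °C for 24-72 h by fungus; growth-inhibition halo diameter from three replicate disks. Agar under disks then subcultured on PDA to score fungicidal/fungistatic classes. Repeated twice, averaged.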

Wickerhamomyces anomalus = test: Antifungal activity against Pichia anomala ITEM 1625 at 15 ug/disk by paper disk method; assay type: functional; details: Hansenula anomala; read-out: IZ
In short: (§4)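 Agar overlay disk diffusion on plant-derived filamentous fungi and yeasts: 0.7% water-agar seeded with 10^4 conidia/mL or a yeast cell suspension, poured over PDA. 6-mm cellulose disks were loaded from methanolic solutions and air-dried, with nystatin as comparator. Plates ran 24-72 h at 25 °C; inhibition halo was measured over three disks. Agar beneath disks was subcultured on PDA to separate fungicidal from fungistatic, scored in four classes; run twice, averaged.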

Botrytis cinerea [5] = test: Antifungal activity against Botrytis cinerea ITEM 966 at 15 ug/disk by paper disk method; assay type: functional; details: read-out: IZ; in short: as §2
Cryptococcus neoformans [6] = test: Antifungal activity against Cryptococcus neoformans 13 after 48 hrs by broth micromethod assay; assay type: functional; in short: as §1
Aspergillus fumigatus [7] = test: Antifungal activity against Aspergillus fumigatus 1 after 48 hrs by broth micromethod assay; assay type: functional; in short: as §1
[8] = tested on: Cladosporium cladosporioides; test: Antifungal activity against Cladosporium cladosporioides ITEM 2079 at 15 ug/disk by paper disk method; assay type: functional; details: read-out: IZ; in short: as §2
Starmera dryadoides = test: Antifungal activity against Pichia dryadoides ITEM 1663 at 15 ug/disk by paper disk method; assay type: functional; details: Liangdongia dryadoides; read-out: IZ; in short: as §4
Aspergillus niger [9] = test: Antifungal activity against Aspergillus niger 2 after 48 hrs by broth micromethod assay; assay type: functional; in short: as §1
Kluyveromyces lactis = test: Antifungal activity against Kluyveromyces lactis ITEM 1656 at 15 ug/disk by paper disk method; assay type: functional; details: read-out: IZ; in short: as §4
Alternaria citri = test: Antifungal activity against Alternaria citri ITEM 466 at 15 ug/disk by paper disk method; assay type: functional; details: read-out: IZ; in short: as §3
Solanum lycopersicum [10] = test: Phytotoxicity against tomato assessed as seedling germination; assay type: organism-based; details: in vivo
In short: (§5)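 Tomato seeds were surface-sterilized in 4% NaClO for 10 min and pregerminated 3 days in the dark. They were then placed 10 per dish on filter paper wetted with 2 mL of compound in 1% MeOH (10^-4 or 10^-5 M) and held 4 days at 25 °C under a 12-h photoperiod. Shoot and rootlet lengths were measured against control; done in triplicate, repeated once.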

Fusarium oxysporum = test: Antifungal activity against Fusarium oxysporum ITEM 149 at 15 ug/disk by paper disk method; assay type: functional; details: read-out: IZ; in short: as §2
Aspergillus niger [11] = test: Antifungal activity against Aspergillus niger 2 after 72 hrs by broth micromethod assay; assay type: functional; in short: as §1
Fusarium acuminatum = test: Antifungal activity against Fusarium acuminatum ITEM 795 at 15 ug/disk by paper disk method; assay type: functional; details: read-out: IZ; in short: as §2
Ascochyta rabiei = test: Antifungal activity against Ascochyta rabiei ITEM 1067 at 15 ug/disk by paper disk method; assay type: functional; details: read-out: IZ; in short: as §2
Aspergillus fumigatus [12] = test: Antifungal activity against Aspergillus fumigatus 1 after 72 hrs by broth micromethod assay; assay type: functional; in short: as §1
Cicer arietinum [13] = test: Phytotoxicity against chickpea cells at 10^-5 M; assay type: organism-based; details: 10 µM
In short: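 Cells came from 2-week-old chickpea leaves by enzyme digestion, washed in holding buffer at pH 5.55, and mixed 1:1 with compound (final 10^-5 to 10^-3 M in 1% MeOH). They were held 3 h at 25 °C in the dark, then stained with fluorescein diacetate. Viability was scored on 30 cells by fluorescence microscopy. Fusaric acid served as positive control; repeated twice.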

Kluyveromyces marxianus = test: Antifungal activity against Kluyveromyces fragilis ITEM 1657 at 15 ug/disk by paper disk method; assay type: functional; details: read-out: IZ; in short: as §4
Solanum lycopersicum [14] = test: Stimulation of root elongation in tomato at 10^-5 M; assay type: functional, organism-based; in short: as §5
Aspergillus flavus [15] = test: Antifungal activity against Aspergillus flavus 3 after 24 hrs by broth micromethod assay; assay type: functional; in short: as §1
Cryptococcus neoformans [16] = test: Antifungal activity against Cryptococcus neoformans 13 after 72 hrs by broth micromethod assay; assay type: functional; in short: as §1
Aspergillus flavus [17] = test: Antifungal activity against Aspergillus flavus 3 after 48 hrs by broth micromethod assay; assay type: functional; in short: as §1
Alternaria alternata = test: Antifungal activity against Alternaria alternata ITEM 511 at 15 ug/disk by paper disk method; assay type: functional; details: read-out: IZ; in short: as §2
Fusarium subglutinans = test: Antifungal activity against Fusarium subglutinans at 15 ug/disk by paper disk method; assay type: functional; in short: as §2
Cladosporium cucumerinum = test: Antifungal activity against Cladosporium cucumerinum ITEM 2095 at 15 ug/disk by paper disk method; assay type: functional; details: read-out: IZ; in short: as §2
Fusarium verticillioides = test: Antifungal activity against Fusarium moniliforme ITEM 1497 at 15 ug/disk by paper disk method; assay type: functional; details: read-out: IZ; in short: as §2
Cryptococcus neoformans [18] = test: Antifungal activity against Cryptococcus neoformans 14 after 72 hrs by broth micromethod assay; assay type: functional; in short: as §1
Aspergillus fumigatus [19] = test: Antifungal activity against Aspergillus fumigatus 1 after 24 hrs by broth micromethod assay; assay type: functional; in short: as §1
Pichia kluyveri = test: Antifungal activity against Pichia kluyveri ITEM 1649 at 15 ug/disk by paper disk method; assay type: functional; in short: as §4
Plenodomus tracheiphilus = test: Antifungal activity against Phoma tracheiphilla ITEM 1605 at 15 ug/disk by paper disk method; assay type: functional; details: read-out: IZ; in short: as §4
Cicer arietinum [20] = test: Phytotoxicity in chickpea leaf assessed as chlorosis in the leaf at 10^-3 M by leaf puncture assay; assay type: organism-based; details: in vivo, 1000 µM
In short: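 Tomato and chickpea leaves were punctured and treated with toxin dissolved in MeOH and diluted with water (final 4% MeOH), tested from 10^-2 to 10^-7 M. Chlorosis and necrosis were recorded visually as spot symptoms.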

[21] = tested on: Meyerozyma guilliermondii; test: Antifungal activity against Pichia guilliermondii ITEM 1644 at 15 ug/disk by paper disk method; assay type: functional; details: read-out: IZ; in short: as §4
Botrytis cinerea [22] = test: Antifungal activity against Botrytis cinerea at 15 ug/disk by paper disk method; assay type: functional; details: read-out: IZ; in short: as §2
Candida maltosa = test: Antifungal activity against Candida maltosa ITEM 1639 at 15 ug/disk by paper disk method; assay type: functional; details: read-out: IZ; in short: as §2

Structure (SMILES) | Activity (Cryptococcus neoformans [1]) | Activity (Aspergillus flavus [2]) [µg/mL] | Activity (Aspergillus niger [3]) [µg/mL] | zone of inhibition at 15 µg/disc [4] [mm] | Activity (Candida albicans) [µg/mL] | zone of inhibition at 15 µg/disc (Fusarium graminearum) [mm] | zone of inhibition at 15 µg/disc (Wickerhamomyces anomalus) [mm] | zone of inhibition at 15 µg/disc (Botrytis cinerea [5]) [mm] | Activity (Cryptococcus neoformans [6]) [µg/mL] | Activity (Aspergillus fumigatus [7]) [µg/mL] | zone of inhibition at 15 µg/disc [8] [mm] | zone of inhibition at 15 µg/disc (Starmera dryadoides) [mm] | Activity (Aspergillus niger [9]) [µg/mL] | zone of inhibition at 15 µg/disc (Kluyveromyces lactis) [mm] | zone of inhibition at 15 µg/disc (Alternaria citri) [mm] | Activity (Solanum lycopersicum [10]) | zone of inhibition at 15 µg/disc (Fusarium oxysporum) [mm] | Activity (Aspergillus niger [11]) [µg/mL] | zone of inhibition at 15 µg/disc (Fusarium acuminatum) [mm] | zone of inhibition at 15 µg/disc (Ascochyta rabiei) [mm] | further results
CCCCCCC(C)C/C(C)=C\C(C)/C=C(C)/C=C/C(O)C(C)(C)c1cc(O)c([C@@H]2O[C@@H](CO)C[C@@H](O)[C@@H]2O)c(=O)o1 (stereo partly drawn) [DEXOYFUSAPYRONE] | Active | 1.56 | 1.56 | 13.8 | >50 | 10.8 | 0 | 13.5 | 6.25 | 3.12 | 16.2 | 0 | 1.56 | 0 | 9.2 | Not Active | 4 | 1.56 | 0 | 12 | Activity (Aspergillus fumigatus [12]): 3.12 µg/mL; Activity (Cicer arietinum [13]): Active; zone of inhibition at 15 µg/disc (Kluyveromyces marxianus): 0 mm; Activity (Solanum lycopersicum [14]): Active; Activity (Aspergillus flavus [15]): 1.56 µg/mL; Activity (Cryptococcus neoformans [16]): 6.25 µg/mL; Activity (Aspergillus flavus [17]): 1.56 µg/mL; zone of inhibition at 15 µg/disc (Alternaria alternata): 11 mm; Activity (Fusarium subglutinans): 0 mm; zone of inhibition at 15 µg/disc (Cladosporium cucumerinum): 13.5 mm; zone of inhibition at 15 µg/disc (Fusarium verticillioides): 0 mm; Activity (Cryptococcus neoformans [18]): 3.12 µg/mL; Activity (Aspergillus fumigatus [19]): 3.12 µg/mL; Activity (Pichia kluyveri): 0 mm; zone of inhibition at 15 µg/disc (Plenodomus tracheiphilus): 16.3 mm; Activity (Cicer arietinum [20]): Active; zone of inhibition at 15 µg/disc [21]: 0 mm; zone of inhibition at 15 µg/disc (Botrytis cinerea [22]): 17 mm; zone of inhibition at 15 µg/disc (Candida maltosa): 0 mm
CCCCCCC(C)C/C(C)=C\C(/C=C(C)/C=C/C(O)C(C)(C)c1cc(O)c([C@@H]2O[C@@H](CO)C[C@@H](O)[C@@H]2O)c(=O)o1)CO (stereo partly drawn) [FUSAPYRONE] | Active | 1.56 | 1.56 | 31.8 | >50 | 26.5 | 0 | 29.3 | 6.25 | 1.56 | 28.7 | 0 | 1.56 | 0 | 18 | Not Active | 27.7 | 1.56 | 17.8 | 35.8 | Activity (Aspergillus fumigatus [12]): 1.56 µg/mL; Activity (Cicer arietinum [13]): Active; zone of inhibition at 15 µg/disc (Kluyveromyces marxianus): 0 mm; Activity (Solanum lycopersicum [14]): Active; Activity (Aspergillus flavus [15]): 1.56 µg/mL; Activity (Cryptococcus neoformans [16]): 6.25 µg/mL; Activity (Aspergillus flavus [17]): 1.56 µg/mL; zone of inhibition at 15 µg/disc (Alternaria alternata): 18 mm; Activity (Fusarium subglutinans): 6 mm; zone of inhibition at 15 µg/disc (Cladosporium cucumerinum): 33.3 mm; zone of inhibition at 15 µg/disc (Fusarium verticillioides): 20.1 mm; Activity (Cryptococcus neoformans [18]): 3.12 µg/mL; Activity (Aspergillus fumigatus [19]): 1.56 µg/mL; Activity (Pichia kluyveri): 0 mm; zone of inhibition at 15 µg/disc (Plenodomus tracheiphilus): 40 mm; Activity (Cicer arietinum [20]): Active; zone of inhibition at 15 µg/disc [21]: 0 mm; zone of inhibition at 15 µg/disc (Botrytis cinerea [22]): 30 mm; zone of inhibition at 15 µg/disc (Candida maltosa): 0 mm
